Active and inactive are the calls of the source. The calls are words filed in the database; no cut-off is given here.
What was measured:
Mus musculus [1] = assay: Antiarthritic activity in DBA/1J mouse collagen-induced arthritis model assessed as reduction in paw thickness at 30 mg/kg, ip administered every morning for 1 week measured during compound dosing; type: functional, organism-based
Outline: (§1)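 Collagen type II-induced arthritis in mice, treated at 30 mg/kg versus vehicle. Clinical arthritis score and paw swelling were followed over time from the start of treatment until the end of the experiment.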

Mus musculus [2] = assay: Toxicity in DBA/1J mouse collagen-induced arthritis model assessed as effect on red blood cell count at 30 mg/kg, ip administered every morning for 12 to 14 days measured post last dose relative to vehicle-treated control; type: organism-based; conditions: in vivo
Mus musculus [3] = assay: Antiarthritic activity in DBA/1J mouse collagen-induced arthritis model assessed as decrease in clinical scores at 30 mg/kg, ip administered every morning for 12 to 14 days measured during compound dosing relative to vehicle-treated control; type: functional; design: scale not given: the % may be the effect or the level left; outline: as §1
Histone deacetylase 4 = Histone deacetylase 4 (Homo sapiens, UniProt P56524); assay: Inhibition of recombinant human C-terminal GST-tagged HDAC4 expressed in baculovirus-infected insect cells using Boc-Lys(TFA)-AMC as substrate by fluorimeter
Sequence of Histone deacetylase 4 (P56524 whole entry): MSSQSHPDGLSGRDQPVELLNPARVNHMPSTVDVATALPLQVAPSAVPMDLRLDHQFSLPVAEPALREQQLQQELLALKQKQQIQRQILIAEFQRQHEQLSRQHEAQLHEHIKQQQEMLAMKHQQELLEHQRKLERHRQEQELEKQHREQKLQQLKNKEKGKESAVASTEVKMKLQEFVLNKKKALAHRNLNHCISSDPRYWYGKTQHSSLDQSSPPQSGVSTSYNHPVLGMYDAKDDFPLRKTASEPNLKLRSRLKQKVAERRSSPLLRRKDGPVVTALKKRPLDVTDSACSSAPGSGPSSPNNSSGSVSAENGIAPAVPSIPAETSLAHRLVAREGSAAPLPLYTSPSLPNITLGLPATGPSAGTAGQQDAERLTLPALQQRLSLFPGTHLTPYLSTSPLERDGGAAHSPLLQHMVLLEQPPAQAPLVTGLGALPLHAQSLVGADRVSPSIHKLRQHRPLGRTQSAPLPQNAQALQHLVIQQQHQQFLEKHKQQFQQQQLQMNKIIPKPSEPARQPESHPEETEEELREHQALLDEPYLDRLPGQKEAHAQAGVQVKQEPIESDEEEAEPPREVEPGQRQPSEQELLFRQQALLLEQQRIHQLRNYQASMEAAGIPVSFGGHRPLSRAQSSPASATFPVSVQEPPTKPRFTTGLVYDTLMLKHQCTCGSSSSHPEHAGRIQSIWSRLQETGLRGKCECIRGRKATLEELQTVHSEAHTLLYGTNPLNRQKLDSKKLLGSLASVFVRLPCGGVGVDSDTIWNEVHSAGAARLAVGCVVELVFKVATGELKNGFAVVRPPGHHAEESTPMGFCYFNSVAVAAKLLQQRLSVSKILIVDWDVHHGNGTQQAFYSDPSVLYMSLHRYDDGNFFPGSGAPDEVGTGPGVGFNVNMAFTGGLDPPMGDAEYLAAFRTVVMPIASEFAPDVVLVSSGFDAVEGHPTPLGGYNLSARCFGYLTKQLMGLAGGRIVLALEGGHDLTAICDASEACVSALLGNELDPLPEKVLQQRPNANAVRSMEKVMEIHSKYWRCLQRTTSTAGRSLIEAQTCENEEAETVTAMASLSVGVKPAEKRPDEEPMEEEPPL

Mus musculus [4] = assay: Antiarthritic activity in DBA/1J mouse collagen-induced arthritis model assessed as decrease in histological scores at 30 mg/kg, ip administered every morning for 12 to 14 days measured during compound dosing relative to vehicle-treated control; type: functional; design: scale not given: the % may be the effect or the level left
Outline: (§2)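 Collagen type II-induced arthritis in mice, treated at 30 mg/kg versus vehicle. Arthritic paws were assessed histologically for synovial inflammation, cellular invasion, cartilage degradation and bone erosion.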

Mus musculus [5] = assay: Antiarthritic activity in DBA/1J mouse collagen-induced arthritis model assessed as decrease in sign of synovial inflammation at 30 mg/kg, ip administered every morning for 12 to 14 days; type: functional, organism-based; outline: as §2
[6] = biological target: T1, Protein deacetylase HDAC6 (Homo sapiens) (UniProt Q9UBN7); conditions: 50 nM
T1 sequence (whole entry): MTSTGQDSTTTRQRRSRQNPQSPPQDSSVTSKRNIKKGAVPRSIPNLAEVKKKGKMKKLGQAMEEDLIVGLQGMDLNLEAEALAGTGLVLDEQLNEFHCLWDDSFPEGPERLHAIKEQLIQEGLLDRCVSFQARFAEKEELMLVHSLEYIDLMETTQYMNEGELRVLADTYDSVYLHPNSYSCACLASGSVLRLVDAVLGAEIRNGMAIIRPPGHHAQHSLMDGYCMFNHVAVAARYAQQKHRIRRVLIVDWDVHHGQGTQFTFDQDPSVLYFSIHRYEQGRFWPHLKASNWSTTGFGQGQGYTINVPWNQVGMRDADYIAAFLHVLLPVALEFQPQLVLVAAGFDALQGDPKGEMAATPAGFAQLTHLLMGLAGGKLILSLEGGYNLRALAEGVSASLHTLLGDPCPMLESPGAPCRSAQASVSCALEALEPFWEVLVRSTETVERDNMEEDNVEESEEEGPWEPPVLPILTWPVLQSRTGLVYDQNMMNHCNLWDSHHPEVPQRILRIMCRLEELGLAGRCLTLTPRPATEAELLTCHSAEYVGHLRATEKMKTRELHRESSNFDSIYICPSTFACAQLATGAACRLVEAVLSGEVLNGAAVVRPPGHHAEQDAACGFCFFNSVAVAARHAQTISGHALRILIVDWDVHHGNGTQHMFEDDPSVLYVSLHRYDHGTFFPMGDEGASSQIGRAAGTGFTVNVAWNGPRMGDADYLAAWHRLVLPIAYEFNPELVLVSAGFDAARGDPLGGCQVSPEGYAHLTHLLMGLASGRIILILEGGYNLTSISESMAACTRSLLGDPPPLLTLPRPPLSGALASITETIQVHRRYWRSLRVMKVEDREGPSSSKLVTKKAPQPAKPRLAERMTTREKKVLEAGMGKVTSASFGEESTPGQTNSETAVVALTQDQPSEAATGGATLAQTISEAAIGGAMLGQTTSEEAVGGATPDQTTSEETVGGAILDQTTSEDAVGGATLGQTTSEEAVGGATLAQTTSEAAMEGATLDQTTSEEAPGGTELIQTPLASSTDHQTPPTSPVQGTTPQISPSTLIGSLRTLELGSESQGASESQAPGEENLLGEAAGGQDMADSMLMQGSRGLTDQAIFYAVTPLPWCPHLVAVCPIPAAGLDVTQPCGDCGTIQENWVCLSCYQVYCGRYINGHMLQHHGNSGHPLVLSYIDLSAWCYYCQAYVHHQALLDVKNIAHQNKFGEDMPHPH

Mus musculus [7] = assay: Antiarthritic activity in DBA/1J mouse collagen-induced arthritis model assessed as decrease in degradation of cartilage at 30 mg/kg, ip administered every morning for 12 to 14 days; type: functional, organism-based; outline: as §2
[8] = Inhibition of class 1 HDAC in human MV4-11 cells assessed as induction of histone hyperacetylation at 50 nM to 10 uM after 24 hrs by Western blot method; type: cell-based; conditions: 0.05 µM
Outline: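 MV4-11 cells were exposed to the inhibitor, from 5 nM to 10 µM for 24 h or at 50 nM for 10 min to 48 h. Lysates were immunoblotted for acetylated tubulin, acetylated histone H3 and HDAC6. Acetyl-tubulin was quantified by densitometry normalised to HSP90. MS-275 at 5 µM for 24 h was the comparator. Blots are representative of at least two independent experiments.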

Histone deacetylase 1 = Histone deacetylase 1 (Homo sapiens, UniProt Q13547); assay: Inhibition of recombinant human C-terminal FLAG/His-tagged HDAC1 expressed in baculovirus-infected Sf21 insect cells using RHKK(Ac)AMC as substrate after 60 mins by fluorimeter
Sequence of Histone deacetylase 1 (Q13547 whole entry): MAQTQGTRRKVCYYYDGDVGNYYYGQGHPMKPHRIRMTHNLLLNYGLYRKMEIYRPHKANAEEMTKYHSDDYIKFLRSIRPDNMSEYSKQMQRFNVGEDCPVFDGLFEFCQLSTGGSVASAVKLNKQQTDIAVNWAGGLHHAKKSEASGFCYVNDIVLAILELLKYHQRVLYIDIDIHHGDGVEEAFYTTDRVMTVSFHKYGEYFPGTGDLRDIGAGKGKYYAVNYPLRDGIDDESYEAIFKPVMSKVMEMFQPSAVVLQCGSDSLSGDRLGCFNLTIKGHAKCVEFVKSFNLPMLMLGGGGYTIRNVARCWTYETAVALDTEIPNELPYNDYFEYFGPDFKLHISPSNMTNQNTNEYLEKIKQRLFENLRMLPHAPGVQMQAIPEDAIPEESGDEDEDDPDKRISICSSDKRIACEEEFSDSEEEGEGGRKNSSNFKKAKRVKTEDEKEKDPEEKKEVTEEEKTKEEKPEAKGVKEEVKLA

[9] = biological target: T2, Polyamine deacetylase HDAC10 (Homo sapiens, UniProt Q969S8); assay: Inhibition of recombinant human HDAC10 expressed in baculovirus-infected insect cells using fluorogenic peptide RHKKAc as substrate by fluorimeter
T2 sequence (Q969S8 whole entry): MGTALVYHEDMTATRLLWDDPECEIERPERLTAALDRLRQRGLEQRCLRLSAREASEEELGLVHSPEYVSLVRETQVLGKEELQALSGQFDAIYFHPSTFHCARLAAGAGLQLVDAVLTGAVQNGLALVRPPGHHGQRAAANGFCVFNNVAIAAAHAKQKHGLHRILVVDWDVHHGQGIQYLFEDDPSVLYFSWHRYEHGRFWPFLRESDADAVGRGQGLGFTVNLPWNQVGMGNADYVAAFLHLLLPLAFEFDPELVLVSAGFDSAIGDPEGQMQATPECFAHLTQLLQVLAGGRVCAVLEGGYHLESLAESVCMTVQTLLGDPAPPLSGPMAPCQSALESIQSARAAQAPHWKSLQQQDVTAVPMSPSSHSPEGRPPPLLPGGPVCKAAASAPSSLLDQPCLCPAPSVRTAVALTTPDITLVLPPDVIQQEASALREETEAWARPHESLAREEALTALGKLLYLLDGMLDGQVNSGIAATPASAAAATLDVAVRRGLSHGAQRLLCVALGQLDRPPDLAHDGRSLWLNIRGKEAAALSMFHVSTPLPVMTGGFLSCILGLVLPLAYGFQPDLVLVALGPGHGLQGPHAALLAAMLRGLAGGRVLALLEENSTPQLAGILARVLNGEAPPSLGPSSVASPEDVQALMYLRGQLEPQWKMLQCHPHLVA

Ki (Histone deacetylase 4): 1820 nM
inhibition [6]: Active
inhibition (INH) [8]: Not Active
Ki (Histone deacetylase 1): 358 nM
Ki [9]: 452 nM
Structure (SMILES): CN1C(=O)C2CN(Cc3c2c2ccccc2n3Cc2ccc(C(=O)NO)cc2)C1=O (stereo unspecified)
Activity (Mus musculus [1]): Active
Activity (Mus musculus [2]): Non-Toxic
Activity (Mus musculus [3]): 25%
Activity (Mus musculus [4]): 50%
Activity (Mus musculus [5]): Active
Activity (Mus musculus [7]): Active
